Laboratory results published in ChEMBL document CHEMBL2046324, “Synthesis and biological evaluation of 1-arylsulfonyl-5-(N-hydroxyacrylamide)indoles as potent histone deacetylase inhibitors with antitumor activity in vivo” (J Med Chem, 2012).

Experiments:
A549 = test: Growth inhibition of human A549 cells after 48 hrs by SRB assay; assay type: functional
Method in brief: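 A549 cells were grown in RPMI 1640 with 10% FBS and 2 mM glutamine at 37 °C in 5% CO₂, then seeded in medium with 5% FBS. A 24 h TCA-fixed plate gave T₀. Cells were exposed to compound or DMSO for 48 h, fixed with 10% TCA and stained with 0.4% SRB; bound dye was solubilized in 10 mM Tris and read at 515 nm. GI₅₀ was the concentration halving net protein increase. At least three independent experiments.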

MDA-MB-231 = test: cells; assay type: functional; conditions: Homo sapiens, MDA-MB-231, 48 h
cells = assay type: functional, Hep 3B2; conditions: Homo sapiens, Hep3B, 48 h
Histone deacetylase = test: Inhibition of HDAC in human HeLa cell nuclear extract after 30 mins by fluorescence microplate reader; assay type: protein assay
PC-3 = test: cells; assay type: functional; conditions: Homo sapiens, PC-3, 48 h

GI50 (A549; Homo sapiens, A549, 48 h) | GI50 (MDA-MB-231) | IC50 (Histone deacetylase) | GI50 (PC-3) | GI50 (A549) | SMILES | GI50 (cells)
6.7 µM | 4.16 µM | 0.1709 µM | 3.67 µM | – | O=C(/C=C/c1cccc2c1ccn2S(=O)(=O)c1ccccc1)NO | 4.32 µM
> 10 µM | 5.68 µM | > 1 µM | 7.26 µM | – | O=C(NO)c1ccc2c(ccn2S(=O)(=O)c2ccccc2)c1 | > 10 µM
7.06 µM | 8.14 µM | > 1 µM | 5.77 µM | – | O=C(/C=C/c1cn(S(=O)(=O)c2ccccc2)c2ccccc12)NO | 8.87 µM
3.33 µM | 1.25 µM | 0.2752 µM | 1.26 µM | – | O=C(/C=C/c1ccc2[nH]cc(S(=O)(=O)c3ccccc3)c2c1)NO | 1.27 µM
9.07 µM | 4.37 µM | > 1 µM | 4.8 µM | – | O=C(/C=C/c1ccc2[nH]ccc2c1)NO | 3.65 µM
4.04 µM | 2.21 µM | 0.4075 µM | 2.07 µM | – | O=C(CCc1ccc2c(ccn2S(=O)(=O)c2ccccc2)c1)NO | 2.56 µM
– | – | – | – | 1.85 µM | O=C(CCCCCCC(=O)Nc1ccccc1)NO [VORINOSTAT] | –
2.85 µM | 1.73 µM | 0.1865 µM | 1.54 µM | – | O=C(/C=C/c1ccc2c(ccn2-c2ccccc2)c1)NO | 1.32 µM
5.3 µM | 2.41 µM | 0.254 µM | 2.4 µM | – | O=C(/C=C/c1ccc2ccn(S(=O)(=O)c3ccccc3)c2c1)NO | 2.12 µM
5.5 µM | 7.71 µM | > 1 µM | 4.75 µM | – | O=C(/C=C/c1cccc2ccn(S(=O)(=O)c3ccccc3)c12)NO | 3.82 µM
5.8 µM | 3.18 µM | 0.7576 µM | 2.32 µM | – | O=C(/C=C/c1ccc2c(ccn2C(=O)c2ccccc2)c1)NO | 2.4 µM
